Assays:
[1] = target: Aurora kinase B (Homo sapiens) (UniProt Q96GD4); assay: Inhibition of recombinant AURB (unknown origin) assessed as residual activity using [gamma-33P]ATP as substrate at 1 uM
Method in brief: (§1)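 Recombinant kinase panel screened at 1 µM in duplicate. Reactions started with [γ-33P]ATP (800 cpm/pmol) at 5, 20 or 50 µM, chosen to sit at or below each enzyme's ATP Km. Stopped with phosphoric acid and spotted onto P81 filters. Result given as residual kinase activity.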

[2] = target: Tyrosine-protein kinase CSK (Homo sapiens) (UniProt P41240); assay: Inhibition of recombinant CSK (unknown origin) assessed as residual activity using [gamma-33P]ATP as substrate at 1 uM; method in brief: as §1
[3] = target: Mitogen-activated protein kinase 3 (Homo sapiens) (UniProt P27361); assay: Inhibition of recombinant ERK1 (unknown origin) assessed as residual activity using [gamma-33P]ATP as substrate at 1 uM; method in brief: as §1
Mitogen-activated protein kinase 3 (Homo sapiens), sequence (P27361 whole entry): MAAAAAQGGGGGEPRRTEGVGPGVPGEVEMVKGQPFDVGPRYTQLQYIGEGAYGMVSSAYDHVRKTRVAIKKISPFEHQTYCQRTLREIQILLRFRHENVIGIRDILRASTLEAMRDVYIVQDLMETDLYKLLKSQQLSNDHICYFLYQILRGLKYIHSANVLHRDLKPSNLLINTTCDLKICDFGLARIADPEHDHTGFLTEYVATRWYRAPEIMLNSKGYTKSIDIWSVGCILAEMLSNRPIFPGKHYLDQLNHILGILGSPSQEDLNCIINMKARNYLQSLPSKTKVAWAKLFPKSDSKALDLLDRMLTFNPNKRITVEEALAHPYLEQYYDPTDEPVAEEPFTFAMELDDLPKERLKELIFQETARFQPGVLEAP

[4] = target: Mitogen-activated protein kinase 12 (Homo sapiens) (UniProt P53778); assay: Inhibition of recombinant p38 MAPKgamma (unknown origin) assessed as residual activity using [gamma-33P]ATP as substrate at 1 uM
Mitogen-activated protein kinase 12 (Homo sapiens), sequence (P53778 whole entry): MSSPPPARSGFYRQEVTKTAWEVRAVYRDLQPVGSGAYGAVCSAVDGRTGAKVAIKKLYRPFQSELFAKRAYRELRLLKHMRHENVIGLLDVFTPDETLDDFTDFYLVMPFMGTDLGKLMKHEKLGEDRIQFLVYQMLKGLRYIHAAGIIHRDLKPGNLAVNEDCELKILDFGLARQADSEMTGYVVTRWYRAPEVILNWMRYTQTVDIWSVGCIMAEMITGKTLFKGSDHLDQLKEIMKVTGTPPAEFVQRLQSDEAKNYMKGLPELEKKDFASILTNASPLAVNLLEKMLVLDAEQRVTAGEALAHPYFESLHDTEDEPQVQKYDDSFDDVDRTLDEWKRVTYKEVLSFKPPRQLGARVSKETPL
Method in brief: (§2)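 Kinase panel screen with each compound at 1 µM, in duplicate. Reactions were started with [γ-33P]ATP (800 cpm/pmol) at 5, 20 or 50 µM, chosen per enzyme to be at or below its ATP Km. Reactions were stopped with phosphoric acid and spotted onto P81 filters. Results are given as residual kinase activity.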

[5] = target: Protein kinase C zeta type (Homo sapiens) (UniProt Q05513); assay: Inhibition of recombinant PKCzeta (unknown origin) assessed as residual activity using [gamma-33P]ATP as substrate at 1 uM
Protein kinase C zeta type (Homo sapiens), sequence (Q05513 whole entry): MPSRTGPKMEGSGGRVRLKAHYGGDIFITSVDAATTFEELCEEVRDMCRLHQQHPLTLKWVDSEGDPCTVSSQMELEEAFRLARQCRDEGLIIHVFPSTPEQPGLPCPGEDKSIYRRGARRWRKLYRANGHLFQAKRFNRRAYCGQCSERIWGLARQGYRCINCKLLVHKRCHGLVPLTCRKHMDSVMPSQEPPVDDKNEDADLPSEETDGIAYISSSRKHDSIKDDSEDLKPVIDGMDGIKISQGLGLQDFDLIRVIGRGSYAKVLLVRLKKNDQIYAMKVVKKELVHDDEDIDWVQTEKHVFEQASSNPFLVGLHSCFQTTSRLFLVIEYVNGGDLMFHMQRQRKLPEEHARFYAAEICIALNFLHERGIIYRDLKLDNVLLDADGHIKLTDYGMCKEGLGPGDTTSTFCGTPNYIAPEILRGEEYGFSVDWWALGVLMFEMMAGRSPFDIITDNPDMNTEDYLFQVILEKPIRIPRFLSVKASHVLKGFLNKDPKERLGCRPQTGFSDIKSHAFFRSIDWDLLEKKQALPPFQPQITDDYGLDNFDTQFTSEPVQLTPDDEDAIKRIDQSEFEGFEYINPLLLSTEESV
Method in brief: (§3)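 Selectivity panel run under previously published conditions. Screened at 1 μM in duplicate. Reactions started with [γ-33P]ATP (800 cpm/pmol) at 5, 20 or 50 μM, chosen to be at or below each enzyme's ATP Km. Stopped with phosphoric acid, spotted onto P81 filters. Result expressed as residual kinase activity.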

[6] = target: Ephrin type-A receptor 2 (Homo sapiens) (UniProt P29317); assay: Inhibition of recombinant EPH-A2 (unknown origin) assessed as residual activity using [gamma-33P]ATP as substrate at 1 uM; method in brief: as §1
[7] = target: Inhibitor of nuclear factor kappa-B kinase subunit beta (Homo sapiens) (UniProt O14920); assay: Inhibition of recombinant IKKbeta (unknown origin) assessed as residual activity using [gamma-33P]ATP as substrate at 1 uM; method in brief: as §1
[8] = target: Dual specificity mitogen-activated protein kinase kinase 2 (Homo sapiens) (UniProt P36507); assay: Inhibition of recombinant MKK2 (unknown origin) assessed as residual activity using [gamma-33P]ATP as substrate at 1 uM; method in brief: as §3
[9] = target: Ribosomal protein S6 kinase alpha-1 (Homo sapiens) (UniProt Q15418); assay: Inhibition of recombinant RSK1 (unknown origin) assessed as residual activity using [gamma-33P]ATP as substrate at 1 uM; method in brief: as §2
[10] = target: Tyrosine-protein kinase ZAP-70 (Homo sapiens) (UniProt P43403); assay: Inhibition of recombinant ZAP70 (unknown origin) assessed as residual activity using [gamma-33P]ATP as substrate at 1 uM; method in brief: as §2
Tyrosine-protein kinase ZAP-70 (Homo sapiens), sequence (P43403 whole entry): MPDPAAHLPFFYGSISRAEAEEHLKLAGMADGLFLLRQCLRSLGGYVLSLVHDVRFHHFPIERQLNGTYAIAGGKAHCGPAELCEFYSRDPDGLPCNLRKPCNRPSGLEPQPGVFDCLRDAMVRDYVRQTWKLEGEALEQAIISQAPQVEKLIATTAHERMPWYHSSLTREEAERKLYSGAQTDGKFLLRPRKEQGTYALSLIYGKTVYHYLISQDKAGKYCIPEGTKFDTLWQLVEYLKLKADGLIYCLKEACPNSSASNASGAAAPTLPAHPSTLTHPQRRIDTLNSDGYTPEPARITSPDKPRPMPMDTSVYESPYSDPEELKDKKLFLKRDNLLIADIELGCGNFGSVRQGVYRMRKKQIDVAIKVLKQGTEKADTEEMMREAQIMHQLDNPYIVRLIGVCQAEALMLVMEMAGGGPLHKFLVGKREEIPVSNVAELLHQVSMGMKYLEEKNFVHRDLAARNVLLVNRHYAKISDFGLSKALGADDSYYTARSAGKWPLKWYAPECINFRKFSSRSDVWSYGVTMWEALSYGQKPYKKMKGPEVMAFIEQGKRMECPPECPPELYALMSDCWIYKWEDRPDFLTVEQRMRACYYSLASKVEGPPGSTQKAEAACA

[11] = target: Mitogen-activated protein kinase 8 (Homo sapiens) (UniProt P45983); assay: Inhibition of recombinant JNK1 (unknown origin) assessed as residual activity using [gamma-33P]ATP as substrate at 1 uM; method in brief: as §3
Mitogen-activated protein kinase 8 (Homo sapiens), sequence (P45983 whole entry): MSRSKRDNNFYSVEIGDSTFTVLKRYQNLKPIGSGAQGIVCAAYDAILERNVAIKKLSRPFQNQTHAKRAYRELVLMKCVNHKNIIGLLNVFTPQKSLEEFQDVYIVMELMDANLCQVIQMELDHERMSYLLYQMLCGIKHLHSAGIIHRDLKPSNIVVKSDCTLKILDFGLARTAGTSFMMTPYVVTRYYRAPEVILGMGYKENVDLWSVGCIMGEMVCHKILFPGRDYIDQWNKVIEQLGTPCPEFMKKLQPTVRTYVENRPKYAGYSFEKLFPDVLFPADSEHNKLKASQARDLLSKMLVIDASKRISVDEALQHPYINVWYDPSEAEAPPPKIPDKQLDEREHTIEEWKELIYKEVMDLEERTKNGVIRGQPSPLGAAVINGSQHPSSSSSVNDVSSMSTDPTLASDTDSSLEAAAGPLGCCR

[12] = target: Glycogen synthase kinase-3 beta (Homo sapiens) (UniProt P49841); assay: Inhibition of recombinant GSK3b (unknown origin) assessed as residual activity using [gamma-33P]ATP as substrate at 1 uM; method in brief: as §1
[13] = target: 3-phosphoinositide-dependent protein kinase 1 (Homo sapiens) (UniProt O15530); assay: Inhibition of recombinant PDK1 (unknown origin) assessed as residual activity using [gamma-33P]ATP as substrate at 1 uM
[14] = target: Mitogen-activated protein kinase 9 (Homo sapiens) (UniProt P45984); assay: Inhibition of recombinant JNK2 (unknown origin) assessed as residual activity using [gamma-33P]ATP as substrate at 1 uM; method in brief: as §3
[15] = target: Serine/threonine-protein kinase 16 (Homo sapiens) (UniProt O75716); assay: Inhibition of recombinant MPSK1 (unknown origin) assessed as residual activity using [gamma-33P]ATP as substrate at 1 uM; method in brief: as §3
Serine/threonine-protein kinase 16 (Homo sapiens), sequence (O75716 whole entry): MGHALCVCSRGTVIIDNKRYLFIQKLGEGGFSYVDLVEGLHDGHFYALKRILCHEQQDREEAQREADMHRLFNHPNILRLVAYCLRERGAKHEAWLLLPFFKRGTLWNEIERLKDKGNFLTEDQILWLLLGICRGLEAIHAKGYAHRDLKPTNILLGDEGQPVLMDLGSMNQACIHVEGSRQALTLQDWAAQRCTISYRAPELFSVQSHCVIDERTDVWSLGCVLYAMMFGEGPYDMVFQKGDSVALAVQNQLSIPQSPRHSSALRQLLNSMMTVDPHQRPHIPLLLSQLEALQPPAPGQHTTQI

[16] = target: Mitogen-activated protein kinase 10 (Homo sapiens) (UniProt P53779); assay: Inhibition of recombinant JNK3 (unknown origin) assessed as residual activity using [gamma-33P]ATP as substrate at 1 uM; method in brief: as §3
[17] = target: Mitogen-activated protein kinase kinase kinase 11 (Homo sapiens) (UniProt Q16584); assay: Inhibition of recombinant MLK3 (unknown origin) assessed as residual activity using [gamma-33P]ATP as substrate at 1 uM; method in brief: as §3
Mitogen-activated protein kinase kinase kinase 11 (Homo sapiens), sequence (Q16584 whole entry, looked up): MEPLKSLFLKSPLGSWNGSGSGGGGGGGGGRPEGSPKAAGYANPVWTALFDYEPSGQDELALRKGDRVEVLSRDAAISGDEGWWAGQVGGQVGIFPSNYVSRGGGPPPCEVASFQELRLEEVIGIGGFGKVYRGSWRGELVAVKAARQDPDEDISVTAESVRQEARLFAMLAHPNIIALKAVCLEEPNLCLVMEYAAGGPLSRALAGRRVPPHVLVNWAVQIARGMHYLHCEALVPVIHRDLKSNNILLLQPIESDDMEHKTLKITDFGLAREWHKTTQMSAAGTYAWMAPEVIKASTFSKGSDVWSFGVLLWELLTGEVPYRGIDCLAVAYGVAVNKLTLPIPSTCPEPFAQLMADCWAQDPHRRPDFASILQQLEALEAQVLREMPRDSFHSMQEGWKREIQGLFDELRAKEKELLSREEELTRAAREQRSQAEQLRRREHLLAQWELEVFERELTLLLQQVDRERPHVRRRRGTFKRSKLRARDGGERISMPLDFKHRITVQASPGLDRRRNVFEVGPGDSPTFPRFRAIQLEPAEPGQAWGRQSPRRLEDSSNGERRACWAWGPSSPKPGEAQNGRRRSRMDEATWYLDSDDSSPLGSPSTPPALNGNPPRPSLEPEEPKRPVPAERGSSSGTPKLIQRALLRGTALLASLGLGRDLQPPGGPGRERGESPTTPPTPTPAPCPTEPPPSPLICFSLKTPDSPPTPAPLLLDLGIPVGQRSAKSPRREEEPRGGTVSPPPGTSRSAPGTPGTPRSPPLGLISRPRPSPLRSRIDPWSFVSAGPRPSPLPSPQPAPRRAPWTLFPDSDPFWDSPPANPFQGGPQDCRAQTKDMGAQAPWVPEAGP

[18] = target: Serine/threonine-protein kinase BRSK2 (Homo sapiens) (UniProt Q8IWQ3); assay: Inhibition of recombinant BRSK2 (unknown origin) assessed as residual activity using [gamma-33P]ATP as substrate at 1 uM; method in brief: as §1
Homo sapiens [19] = organism: Homo sapiens; assay: Inhibition of recombinant PKA (unknown origin) assessed as residual activity using [gamma-33P]ATP as substrate at 1 uM; method in brief: as §3
[20] = target: Ribosomal protein S6 kinase beta-1 (Homo sapiens) (UniProt P23443); assay: Inhibition of recombinant S6K1 (unknown origin) assessed as residual activity using [gamma-33P]ATP as substrate at 1 uM; method in brief: as §2
[21] = target: Tyrosine-protein kinase SYK (Homo sapiens) (UniProt P43405); assay: Inhibition of recombinant SYK (unknown origin) assessed as residual activity using [gamma-33P]ATP as substrate at 1 uM; method in brief: as §2
[22] = target: Death-associated protein kinase 1 (Homo sapiens) (UniProt P53355); assay: Inhibition of recombinant DAPK1 (unknown origin) assessed as residual activity using [gamma-33P]ATP as substrate at 1 uM; method in brief: as §1
[23] = target: Ribosomal protein S6 kinase alpha-3 (Homo sapiens) (UniProt P51812); assay: Inhibition of recombinant RSK2 (unknown origin) assessed as residual activity using [gamma-33P]ATP as substrate at 1 uM; method in brief: as §2
Homo sapiens [24] = organism: Homo sapiens; assay: Inhibition of recombinant VEGFR (unknown origin) assessed as residual activity using [gamma-33P]ATP as substrate at 1 uM; method in brief: as §2
[25] = target: Mitogen-activated protein kinase 13 (Homo sapiens) (UniProt O15264); assay: Inhibition of recombinant p38 MAPKdelta (unknown origin) assessed as residual activity using [gamma-33P]ATP as substrate at 1 uM; method in brief: as §2
[26] = target: Cyclin-dependent kinase 2/cyclin E1 (Homo sapiens, UniProt P24941); assay: Inhibition of recombinant CDK2/cyclin E (unknown origin) using histone H1 as substrate in presence of [gamma-33P]ATP; format: protein-complex assay
[27] = target: High affinity nerve growth factor receptor (Homo sapiens) (UniProt P04629); assay: Inhibition of recombinant TRKA (unknown origin) assessed as residual activity using [gamma-33P]ATP as substrate at 1 uM; method in brief: as §2
High affinity nerve growth factor receptor (Homo sapiens), sequence (P04629 33-796 limits assumed): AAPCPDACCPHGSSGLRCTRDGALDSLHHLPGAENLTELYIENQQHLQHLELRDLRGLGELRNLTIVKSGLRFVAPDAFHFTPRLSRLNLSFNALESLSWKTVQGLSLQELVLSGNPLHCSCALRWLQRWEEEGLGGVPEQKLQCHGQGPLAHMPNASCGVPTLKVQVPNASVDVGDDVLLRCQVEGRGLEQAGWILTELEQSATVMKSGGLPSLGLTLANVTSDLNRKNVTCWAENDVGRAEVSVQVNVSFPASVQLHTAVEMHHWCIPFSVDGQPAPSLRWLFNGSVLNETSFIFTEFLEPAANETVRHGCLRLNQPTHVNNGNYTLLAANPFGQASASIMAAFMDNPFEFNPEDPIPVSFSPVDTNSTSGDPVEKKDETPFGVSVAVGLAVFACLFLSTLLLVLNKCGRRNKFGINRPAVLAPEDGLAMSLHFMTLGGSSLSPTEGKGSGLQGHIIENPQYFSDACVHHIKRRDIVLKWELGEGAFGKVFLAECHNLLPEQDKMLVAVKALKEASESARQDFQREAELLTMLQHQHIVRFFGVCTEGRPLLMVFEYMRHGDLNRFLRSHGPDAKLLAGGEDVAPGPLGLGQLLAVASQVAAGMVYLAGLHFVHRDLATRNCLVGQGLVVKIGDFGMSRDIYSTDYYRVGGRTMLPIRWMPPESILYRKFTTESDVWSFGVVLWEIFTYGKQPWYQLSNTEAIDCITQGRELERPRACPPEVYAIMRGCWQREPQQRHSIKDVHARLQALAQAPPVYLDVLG

[28] = target: Ephrin type-B receptor 4 (Homo sapiens) (UniProt P54760); assay: Inhibition of recombinant EPH-B4 (unknown origin) assessed as residual activity using [gamma-33P]ATP as substrate at 1 uM; method in brief: as §1

Aurora kinase B (Homo sapiens), sequence (Q96GD4 whole entry): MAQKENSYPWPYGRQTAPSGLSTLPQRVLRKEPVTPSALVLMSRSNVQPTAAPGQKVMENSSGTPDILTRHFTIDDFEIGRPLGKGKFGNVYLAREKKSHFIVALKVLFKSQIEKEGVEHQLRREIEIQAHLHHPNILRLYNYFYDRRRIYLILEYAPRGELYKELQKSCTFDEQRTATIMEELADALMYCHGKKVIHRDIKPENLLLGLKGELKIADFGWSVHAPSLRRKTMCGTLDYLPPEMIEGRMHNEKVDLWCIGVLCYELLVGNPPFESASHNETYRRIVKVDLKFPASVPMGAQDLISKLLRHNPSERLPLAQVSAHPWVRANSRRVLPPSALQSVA

Activity [1] [%]	Activity [2] [%]	Activity [3] [%]	Activity [4] [%]	Activity [5] [%]	Activity [6] [%]	Activity [7] [%]	Activity [8] [%]	Activity [9] [%]	Activity [10] [%]	Activity [11] [%]	Activity [12] [%]	Activity [13] [%]	Activity [14] [%]	Activity [15] [%]	Activity [16] [%]	Activity [17] [%]	Activity [18] [%]	Activity (Homo sapiens [19]) [%]	Activity [20] [%]	Compound	further results
47	58	50	77	68	22	74	53	18	86	88	37	68	85	36	96	37	77	90	49	CC[C@H](CO)Nc1nc(NC(=N)N)c2ncn(C(C)C)c2n1	Activity [21]: 58%; Activity [22]: 54%; Activity [23]: 35%; Activity (Homo sapiens [24]): 6%; Activity [25]: 37%; IC50 [26]: 140 nM; Activity [27]: 24%; Activity [28]: 6%
70	59	28	71	61	17	76	39	12	109	78	28	62	73	28	80	37	67	83	36	CC[C@@H](CO)Nc1nc(NC(=N)N)c2ncn(C(C)C)c2n1	Activity [21]: 50%; Activity [22]: 36%; Activity [23]: 71%; Activity (Homo sapiens [24]): 4%; Activity [25]: 23%; IC50 [26]: 37 nM; Activity [27]: 28%; Activity [28]: 6%

— ChEMBL document CHEMBL2331324, “Synthesis and biological evaluation of guanidino analogues of roscovitine” (Eur J Med Chem, 2013)
